Test results from ChEMBL document CHEMBL1155341, “Synthesis and antibacterial activity of 7-(1,2,3,4-tetrahydropyrrolo[1,2-a]pyrazin-7-yl) quinolones” (2009).
In brackets after ≈: the same amount, converted by molar mass. Activity calls are given as the source filed them. The calls are words filed in the database; no cut-off is given here.

Key:
Type in all cases: functional
Streptococcus pneumoniae [1] = test: Antibacterial activity against ciprofloxacin resistant Streptococcus pneumoniae OC5462 by broth microdilution method
Summary of the method: (§1)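 MIC determined by broth microdilution following CLSI (formerly NCCLS) M7-A5 guidelines for aerobically growing bacteria. MIC is the lowest compound concentration inhibiting visible growth. Strains are ciprofloxacin-resistant clinical isolates tested within a six-strain abbreviated panel.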

Streptococcus pneumoniae [2] = test: Antibacterial activity against ciprofloxacin resistant Streptococcus pneumoniae OC5458 by broth microdilution method; summary of the method: as §1
Escherichia coli = test: Antibacterial activity against ciprofloxacin susceptible Escherichia coli ATCC 25922 by broth microdilution method
Summary of the method: (§2)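 Broth microdilution per CLSI (NCCLS M7-A5) guidelines; MIC taken as lowest concentration inhibiting visible growth. Strains are ciprofloxacin-susceptible reference strains.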

Streptococcus pneumoniae [3] = test: Antibacterial activity against ciprofloxacin susceptible Streptococcus pneumoniae ATCC 49619 by broth microdilution method; summary of the method: as §2
Staphylococcus aureus [4] = test: Antibacterial activity against ciprofloxacin susceptible Staphylococcus aureus subsp. aureus ATCC 13709 by broth microdilution method; summary of the method: as §2
Streptococcus pneumoniae [5] = test: Antibacterial activity against ciprofloxacin resistant Streptococcus pneumoniae OC5465 by broth microdilution method; summary of the method: as §1
Staphylococcus aureus [6] = test: Antimicrobial activity against Staphylococcus aureus subsp. aureus ATCC 13709 infected in sc dosed Swiss Webster mouse treated 1 hr after infection measured fter 3 days; details: ATCC 13709, sc
Summary of the method: (§3)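 Female Swiss-Webster mice infected ip with S. aureus ATCC13709; test compound given subcutaneously or orally 1 h post-infection; mortality followed for three days; untreated infected mice served as controls.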

Staphylococcus aureus [7] = test: Antimicrobial activity against Staphylococcus aureus subsp. aureus ATCC 13709 infected in po dosed Swiss Webster mouse treated 1 hr after infection measured fter 3 days; details: ATCC 13709, po; summary of the method: as §3

| SMILES | MIC (Streptococcus pneumoniae [1]) [µg/mL] | MIC (Streptococcus pneumoniae [2]) | MIC (Escherichia coli) [µg/mL] | MIC (Streptococcus pneumoniae [3]) [µg/mL] | MIC (Staphylococcus aureus [4]) [µg/mL] | MIC (Streptococcus pneumoniae [5]) [µg/mL] | ED50 (Staphylococcus aureus [6]) [mg/kg] | ED50 (Staphylococcus aureus [7]) [mg/kg] |
| --- | --- | --- | --- | --- | --- | --- | --- | --- |
| C[C@@H]1NCCn2cc(-c3c(F)cc4c(c3OC(F)F)N(C3CC3)CC(C(=O)O)C4=O)cc21 (stereo not given in full) | 8 (≈ 17.8 µM) | 2 µg/mL (≈ 4.45 µM) | 1 (≈ 2.23 µM) | 2 (≈ 4.45 µM) | 0.25 (≈ 0.556 µM) | 2 (≈ 4.45 µM) | – | – |
| C[C@@H]1NCCn2cc(-c3c(F)cc4c5c3OC[C@H](C)N5CC(C(=O)O)C4=O)cc21 (stereo not given in full) | 8 (≈ 20 µM) | 4 µg/mL (≈ 10 µM) | 4 (≈ 10 µM) | 1 (≈ 2.5 µM) | 0.25 (≈ 0.626 µM) | 0.5 (≈ 1.25 µM) | – | – |
| COc1c(-c2cc3n(c2)C[C@H](C)NC3)c(F)cc2c1N(C1CC1)CC(C(=O)O)C2=O (stereo not given in full) | 1 (≈ 2.42 µM) | 0.5 µg/mL (≈ 1.21 µM) | 0.5 (≈ 1.21 µM) | 0.12 (≈ 0.29 µM) | 0.03 (≈ 0.0726 µM) | 0.25 (≈ 0.605 µM) | < 1.25 | 4 |
| C[C@H]1Cn2cc(-c3nc4c(cc3F)C(=O)C(C(=O)O)CN4c3ccc(F)cc3F)cc2CN1 (stereo not given in full) | 16 (≈ 35.1 µM) | 16 µg/mL (≈ 35.1 µM) | 16 (≈ 35.1 µM) | 1 (≈ 2.19 µM) | 0.12 (≈ 0.263 µM) | 2 (≈ 4.38 µM) | – | – |
| C[C@H]1Cn2cc(-c3cc4c(cc3F)C(=O)C(C(=O)O)CN4C3CC3)cc2CN1 (stereo not given in full) | 4 (≈ 10.4 µM) | 2 µg/mL (≈ 5.22 µM) | 2 (≈ 5.22 µM) | 0.5 (≈ 1.3 µM) | 0.06 (≈ 0.156 µM) | 0.12 (≈ 0.313 µM) | – | – |
| COc1c(-c2cc3n(c2)CCN[C@@H]3C)c(F)cc2c1N(C1CC1)CC(C(=O)O)C2=O (stereo not given in full) | 16 (≈ 38.7 µM) | > 16 µg/mL | 8 (≈ 19.3 µM) | 2 (≈ 4.84 µM) | 0.25 (≈ 0.605 µM) | 2 (≈ 4.84 µM) | – | – |
| C[C@H]1Cn2cc(-c3ccc4c(c3OC(F)F)N(C3CC3)CC(C(=O)O)C4=O)cc2CN1 (stereo not given in full) | 8 (≈ 18.5 µM) | 1 µg/mL (≈ 2.32 µM) | 1 (≈ 2.32 µM) | 1 (≈ 2.32 µM) | 0.12 (≈ 0.278 µM) | 1 (≈ 2.32 µM) | – | – |
| C[C@H]1Cn2cc(-c3c(F)cc4c5c3OC[C@H](C)N5CC(C(=O)O)C4=O)cc2CN1 (stereo not given in full) | 8 (≈ 20 µM) | 4 µg/mL (≈ 10 µM) | 4 (≈ 10 µM) | 1 (≈ 2.5 µM) | 0.25 (≈ 0.626 µM) | 0.5 (≈ 1.25 µM) | – | – |
| C[C@H]1NCCn2cc(-c3cc4c(cc3F)C(=O)C(C(=O)O)CN4C3CC3)cc21 (stereo not given in full) | 16 (≈ 41.7 µM) | 8 µg/mL (≈ 20.9 µM) | 4 (≈ 10.4 µM) | 1 (≈ 2.61 µM) | 0.25 (≈ 0.652 µM) | 0.25 (≈ 0.652 µM) | – | – |
| C[C@@H]1NCCn2cc(-c3nc4c(cc3F)C(=O)C(C(=O)O)CN4C3CC3)cc21 (stereo not given in full) | 8 (≈ 20.8 µM) | 8 µg/mL (≈ 20.8 µM) | 8 (≈ 20.8 µM) | 1 (≈ 2.6 µM) | 0.5 (≈ 1.3 µM) | 1 (≈ 2.6 µM) | – | – |
| C[C@@H]1NCCn2cc(-c3cc4c(cc3F)C(=O)C(C(=O)O)CN4C3CC3)cc21 (stereo not given in full) | 16 (≈ 41.7 µM) | 4 µg/mL (≈ 10.4 µM) | 4 (≈ 10.4 µM) | 1 (≈ 2.61 µM) | 0.25 (≈ 0.652 µM) | 0.5 (≈ 1.3 µM) | – | – |
| COc1c(-c2cc3n(c2)CCNC3)c(F)cc2c1N(C1CC1)CC(C(=O)O)C2=O (stereo not given) | 1 (≈ 2.5 µM) | 1 µg/mL (≈ 2.5 µM) | 1 (≈ 2.5 µM) | 0.25 (≈ 0.626 µM) | 0.03 (≈ 0.0751 µM) | 0.12 (≈ 0.3 µM) | – | – |
| COc1c(-c2cc3n(c2)C[C@@H](C)NC3)c(F)cc2c1N(C1CC1)CC(C(=O)O)C2=O (stereo not given in full) | 2 (≈ 4.84 µM) | 1 µg/mL (≈ 2.42 µM) | 1 (≈ 2.42 µM) | 0.25 (≈ 0.605 µM) | 0.25 (≈ 0.605 µM) | 0.5 (≈ 1.21 µM) | – | – |
| O=C(O)C1CN(C2CC2)c2c(ccc(-c3cc4n(c3)CCNC4)c2OC(F)F)C1=O (stereo not given) | 8 (≈ 19.2 µM) | inactive | 1 (≈ 2.4 µM) | 0.5 (≈ 1.2 µM) | 0.06 (≈ 0.144 µM) | 0.25 (≈ 0.599 µM) | – | – |
| C[C@H]1COc2c(-c3cc4n(c3)CCNC4)c(F)cc3c2N1CC(C(=O)O)C3=O (stereo not given in full) | > 16 | > 16 µg/mL | > 16 | 2 (≈ 5.19 µM) | 0.5 (≈ 1.3 µM) | 1 (≈ 2.59 µM) | – | – |
| C[C@H]1NCCn2cc(-c3ccc4c(c3OC(F)F)N(C3CC3)CC(C(=O)O)C4=O)cc21 (stereo not given in full) | 16 (≈ 37.1 µM) | 8 µg/mL (≈ 18.5 µM) | 4 (≈ 9.27 µM) | 1 (≈ 2.32 µM) | 0.5 (≈ 1.16 µM) | 4 (≈ 9.27 µM) | – | – |
| O=C(O)c1cn(C2CC2)c2cc(N3CCNCC3)c(F)cc2c1=O [CIPROFLOXACIN] | > 16 | > 16 µg/mL | 0.03 (≈ 0.0905 µM) | 1 (≈ 3.02 µM) | 0.12 (≈ 0.362 µM) | > 16 | 1.4 | 10.8 |
| C[C@@H]1NCCn2cc(-c3ccc4c(c3OC(F)F)N(C3CC3)CC(C(=O)O)C4=O)cc21 (stereo not given in full) | 16 (≈ 37.1 µM) | 4 µg/mL (≈ 9.27 µM) | 4 (≈ 9.27 µM) | 1 (≈ 2.32 µM) | 0.5 (≈ 1.16 µM) | 2 (≈ 4.64 µM) | – | – |
| COc1c(-c2cc3n(c2)CCN[C@H]3C)c(F)cc2c1N(C1CC1)CC(C(=O)O)C2=O (stereo not given in full) | 4 (≈ 9.67 µM) | 1 µg/mL (≈ 2.42 µM) | 2 (≈ 4.84 µM) | 0.5 (≈ 1.21 µM) | 0.12 (≈ 0.29 µM) | 0.5 (≈ 1.21 µM) | – | – |
| C[C@H]1Cn2cc(-c3nc4c(cc3F)C(=O)C(C(=O)O)CN4C3CC3)cc2CN1 (stereo not given in full) | 8 (≈ 20.8 µM) | 8 µg/mL (≈ 20.8 µM) | 2 (≈ 5.2 µM) | 0.5 (≈ 1.3 µM) | 0.06 (≈ 0.156 µM) | 0.25 (≈ 0.65 µM) | – | – |
| C[C@@H]1NCCn2cc(-c3nc4c(cc3F)C(=O)C(C(=O)O)CN4c3ccc(F)cc3F)cc21 (stereo not given in full) | > 16 | > 16 µg/mL | > 16 | 4 (≈ 8.76 µM) | 1 (≈ 2.19 µM) | 8 (≈ 17.5 µM) | – | – |
